Results reported in ChEMBL document CHEMBL5316351, “Development of a Covalent Inhibitor of c-Jun N-Terminal Protein Kinase (JNK) 2/3 with Selectivity over JNK1” (J Med Chem, 2023).
Active and inactive are the calls of the source. The calls are words filed in the database; no cut-off is given here.

Columns and labels:
[1] = GSH reactivity in potassium phosphate buffer at pH 7.4 assessed as half life at 1 uM by LC-MS/MS analysis; type: ADME; conditions: pH 7.4, 1 µM
[2] = target: T1, Mitogen-activated protein kinase 8 (Homo sapiens, UniProt P45983); experiment: Covalent binding affinity to JNK1 in human MM1.S cells at 2 uM incubated for 6 hrs by biotin-JNK-IN-7 probe based pull-down competition based analysis; type: cell-based
T1 sequence (P45983 whole entry): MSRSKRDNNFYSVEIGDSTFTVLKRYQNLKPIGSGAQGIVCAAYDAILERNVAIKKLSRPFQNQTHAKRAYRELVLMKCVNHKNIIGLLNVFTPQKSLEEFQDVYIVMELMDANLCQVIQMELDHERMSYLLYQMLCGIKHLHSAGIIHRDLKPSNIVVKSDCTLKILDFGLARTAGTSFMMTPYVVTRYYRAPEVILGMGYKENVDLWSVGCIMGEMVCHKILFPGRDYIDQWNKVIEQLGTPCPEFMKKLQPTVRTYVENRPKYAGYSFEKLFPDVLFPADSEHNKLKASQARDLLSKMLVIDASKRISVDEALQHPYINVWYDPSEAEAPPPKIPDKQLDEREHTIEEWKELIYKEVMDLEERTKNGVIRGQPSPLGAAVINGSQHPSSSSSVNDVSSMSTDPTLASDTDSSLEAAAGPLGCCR
Procedure, shortened: (§1)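 MM.1S cells exposed to compound or DMSO 6 h; lysed in HEPES pH 7.4/NP-40 buffer; lysates incubated with 1 μM biotin-JNK-IN-7 overnight at 4 °C then 2 h room temperature; streptavidin pull-down 2–3 h at 4 °C; bound JNK1/JNK2 detected by western blot.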

MM1.S [3] = experiment: Antiproliferative activity against human MM1.S cells assessed as inhibition of cell growth rate measured after 72 hrs by CellTiter-Glo luminescent assay; type: functional
[4] = Antiproliferative activity against human HAP1 cells transfected with sgGFP assessed as inhibition of cell growth incubated for 3 days by CellTiter-Glo luminescent assay; type: functional, cell-based; conditions: HAP1, 72 h
MM1.S [5] = experiment: Induction of apoptosis in human MM1.S cells assessed as increase in PARP cleavage at 0.5 to 2.5 uM incubated for 24 hrs by immunoblot analysis; type: functional, cell-based; conditions: dose 0.5-2.5 µM
[6] = target: T2, Mitogen-activated protein kinase 9 (Homo sapiens, UniProt P45984); experiment: Inhibition of His-tagged human recombinant JNK2 expressed in baculovirus expression system incubated for 1 hr in presence of ATP by Z'-Lyte assay relative to control
T2 sequence (P45984 whole entry, looked up, the tested form may be a part): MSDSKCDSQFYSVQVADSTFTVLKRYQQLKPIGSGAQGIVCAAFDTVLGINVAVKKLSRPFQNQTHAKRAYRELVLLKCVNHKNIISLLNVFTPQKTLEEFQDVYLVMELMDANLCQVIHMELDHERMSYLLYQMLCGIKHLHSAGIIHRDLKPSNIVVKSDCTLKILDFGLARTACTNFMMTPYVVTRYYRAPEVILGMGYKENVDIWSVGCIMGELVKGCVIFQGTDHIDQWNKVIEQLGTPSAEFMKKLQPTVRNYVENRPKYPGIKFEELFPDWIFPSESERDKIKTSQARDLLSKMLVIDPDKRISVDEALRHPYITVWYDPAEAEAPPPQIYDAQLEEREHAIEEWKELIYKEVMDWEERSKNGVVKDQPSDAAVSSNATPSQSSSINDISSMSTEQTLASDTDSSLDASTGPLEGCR

[7] = target: T3, Mitogen-activated protein kinase 14 (Homo sapiens, UniProt Q16539); experiment: Inhibition of Nano-Luc fused p38alpha (unknown origin) expressed in HEK293T cells pretreated for 3 hrs followed by K5-tarcer addition and measured after 1 hr by NanoBRET assay; type: cell-based; conditions: time 4.0 hrs
T3 sequence (Q16539 whole entry, the tested form may be a part): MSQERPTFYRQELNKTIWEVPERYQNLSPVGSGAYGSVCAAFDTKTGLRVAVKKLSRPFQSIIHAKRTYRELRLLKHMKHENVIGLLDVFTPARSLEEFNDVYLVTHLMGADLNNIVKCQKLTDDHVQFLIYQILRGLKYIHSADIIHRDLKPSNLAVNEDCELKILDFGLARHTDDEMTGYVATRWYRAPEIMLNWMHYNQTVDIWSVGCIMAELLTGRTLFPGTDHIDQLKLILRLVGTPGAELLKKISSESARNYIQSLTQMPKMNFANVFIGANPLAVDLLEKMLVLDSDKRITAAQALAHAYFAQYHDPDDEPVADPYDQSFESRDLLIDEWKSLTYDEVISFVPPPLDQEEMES

MM1.S [8] = experiment: Induction of apoptosis in human MM1.S cells at 250 nM by AnnexinV/PI staining based flow cytometry; type: functional, cell-based
MM1.S [9] = experiment: Antiproliferative activity against human MM1.S cells assessed as inhibition of cell growth rate pretreated for 1 hr with JNK2 inhibitor, CC930 followed by incubation with drug and measured after 72 hrs by CellTiter-Glo luminescent assay; type: functional, cell-based
Procedure, shortened: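 MM.1S cells seeded 4000 cells/well, pretreated with 10 μM CC930, then exposed to inhibitor for 72 h; CellTiter-Glo luminescence, GR values from GR calculator; three biological replicates.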

[10] = Antiproliferative activity against wild type human ANBL-6 cells assessed as inhibition of cell growth incubated for 72 hrs by CellTiter-Glo luminescent assay; type: functional, cell-based; conditions: ANBL-6, 72 h
[11] = target: T2, Mitogen-activated protein kinase 9; experiment: Covalent binding affinity to JNK2 in human MM1.S cells at 500 nM incubated for 6 hrs by biotin-JNK-IN-7 probe based pull-down competition based analysis; type: cell-based; procedure, shortened: as §1
[12] = target: T4, 1-phosphatidylinositol 3-phosphate 5-kinase (Homo sapiens, UniProt Q9Y2I7); experiment: Inhibition of PIKFYVE in human SUM159 cells at 1 uM by KiNativ Profiling analysis; type: cell-based; conditions: SUM159PT
T4 sequence (Q9Y2I7 whole entry): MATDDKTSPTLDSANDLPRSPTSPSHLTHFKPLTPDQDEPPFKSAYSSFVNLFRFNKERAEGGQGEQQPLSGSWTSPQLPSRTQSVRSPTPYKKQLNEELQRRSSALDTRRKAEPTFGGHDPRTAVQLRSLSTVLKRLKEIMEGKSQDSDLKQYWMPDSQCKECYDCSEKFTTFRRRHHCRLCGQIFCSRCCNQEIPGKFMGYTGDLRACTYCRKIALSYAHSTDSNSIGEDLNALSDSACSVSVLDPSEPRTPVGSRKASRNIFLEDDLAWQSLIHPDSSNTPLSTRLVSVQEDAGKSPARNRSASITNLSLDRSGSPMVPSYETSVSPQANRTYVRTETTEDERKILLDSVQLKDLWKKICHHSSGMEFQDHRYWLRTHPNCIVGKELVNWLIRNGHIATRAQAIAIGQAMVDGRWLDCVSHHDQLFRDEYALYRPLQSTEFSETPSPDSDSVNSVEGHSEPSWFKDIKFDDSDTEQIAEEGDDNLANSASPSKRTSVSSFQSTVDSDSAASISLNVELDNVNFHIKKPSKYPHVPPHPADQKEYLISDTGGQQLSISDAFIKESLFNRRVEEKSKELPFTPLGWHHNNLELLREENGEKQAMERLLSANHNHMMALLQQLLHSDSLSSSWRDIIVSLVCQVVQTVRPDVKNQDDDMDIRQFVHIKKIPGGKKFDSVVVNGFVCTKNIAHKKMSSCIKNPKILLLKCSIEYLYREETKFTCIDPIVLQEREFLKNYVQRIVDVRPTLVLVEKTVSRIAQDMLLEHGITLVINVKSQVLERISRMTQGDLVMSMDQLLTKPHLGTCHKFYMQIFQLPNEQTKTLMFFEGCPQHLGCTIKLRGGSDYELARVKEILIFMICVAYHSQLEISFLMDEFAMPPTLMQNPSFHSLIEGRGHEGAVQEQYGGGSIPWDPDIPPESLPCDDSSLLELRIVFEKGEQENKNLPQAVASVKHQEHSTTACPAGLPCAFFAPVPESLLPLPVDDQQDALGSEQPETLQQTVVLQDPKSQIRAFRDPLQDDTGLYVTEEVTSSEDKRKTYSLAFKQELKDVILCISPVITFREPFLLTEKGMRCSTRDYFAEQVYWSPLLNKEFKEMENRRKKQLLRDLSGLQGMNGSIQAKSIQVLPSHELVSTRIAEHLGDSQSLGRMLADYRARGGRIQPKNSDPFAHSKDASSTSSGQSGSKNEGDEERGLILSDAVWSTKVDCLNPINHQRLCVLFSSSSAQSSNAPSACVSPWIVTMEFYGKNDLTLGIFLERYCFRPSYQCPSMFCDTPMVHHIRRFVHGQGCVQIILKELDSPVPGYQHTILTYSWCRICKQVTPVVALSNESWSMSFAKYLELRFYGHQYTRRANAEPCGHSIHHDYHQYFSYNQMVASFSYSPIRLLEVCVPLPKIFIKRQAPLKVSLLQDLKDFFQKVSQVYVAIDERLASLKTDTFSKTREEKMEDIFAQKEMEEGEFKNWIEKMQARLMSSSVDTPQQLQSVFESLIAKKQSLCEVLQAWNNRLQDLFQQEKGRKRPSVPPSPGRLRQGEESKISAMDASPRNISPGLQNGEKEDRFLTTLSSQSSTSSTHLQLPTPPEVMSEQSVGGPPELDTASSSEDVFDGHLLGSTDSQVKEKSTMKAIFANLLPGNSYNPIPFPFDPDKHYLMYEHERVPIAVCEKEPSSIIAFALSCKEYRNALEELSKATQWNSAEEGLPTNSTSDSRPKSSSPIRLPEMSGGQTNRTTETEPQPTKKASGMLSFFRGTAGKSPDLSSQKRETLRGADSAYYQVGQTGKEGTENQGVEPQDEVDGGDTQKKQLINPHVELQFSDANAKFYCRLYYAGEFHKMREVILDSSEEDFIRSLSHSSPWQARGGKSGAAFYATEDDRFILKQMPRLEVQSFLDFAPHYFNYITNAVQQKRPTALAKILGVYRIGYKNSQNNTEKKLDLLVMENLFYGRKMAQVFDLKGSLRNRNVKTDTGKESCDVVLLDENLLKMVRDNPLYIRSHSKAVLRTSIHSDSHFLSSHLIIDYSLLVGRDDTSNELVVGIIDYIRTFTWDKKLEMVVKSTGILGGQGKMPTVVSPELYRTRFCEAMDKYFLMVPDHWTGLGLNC
Procedure, shortened: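 SUM159 cells treated with 1 μM compound, collected, PBS-washed and frozen; lysates probed with ATP/ADP-biotin acyl probe labelling catalytic lysine (KiNativ); protection from labelling measured.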

MM1.S [13] = type: functional, cell-based; conditions: Homo sapiens, time 72.0 hrs
[14] = Antiproliferative activity against JNK knock-out human HAP1 cells transfected with sgJNK#2 assessed as inhibition of cell growth incubated for 3 days by CellTiter-Glo luminescent assay; type: functional, cell-based; conditions: HAP1, 72 h
[15] = Antiproliferative activity against human HAP1 cells assessed as inhibition of cell growth incubated for 3 days by CellTiter-Glo luminescent assay; type: functional, cell-based; conditions: HAP1, 72 h
[16] = Antiproliferative activity against Bortezomib-resistant human ANBL-6 cells assessed as inhibition of cell growth incubated for 72 hrs by CellTiter-Glo luminescent assay; type: functional, cell-based; conditions: ANBL-6, 72 h
MM1.S [17] = experiment: Induction of apoptosis in human MM1.S cells assessed as increase in caspase-3 cleavage at 0.5 to 2.5 uM incubated for 24 hrs by immunoblot analysis; type: functional, cell-based; conditions: dose 0.5-2.5 µM
[18] = target: Mitogen-activated protein kinase 10 (Homo sapiens) (UniProt P53779); experiment: Inhibition of JNK3 in human MM1.S cells at 1 uM by KiNativ Profiling analysis; type: cell-based
Chain of Mitogen-activated protein kinase 10 (Homo sapiens) (P53779 whole entry): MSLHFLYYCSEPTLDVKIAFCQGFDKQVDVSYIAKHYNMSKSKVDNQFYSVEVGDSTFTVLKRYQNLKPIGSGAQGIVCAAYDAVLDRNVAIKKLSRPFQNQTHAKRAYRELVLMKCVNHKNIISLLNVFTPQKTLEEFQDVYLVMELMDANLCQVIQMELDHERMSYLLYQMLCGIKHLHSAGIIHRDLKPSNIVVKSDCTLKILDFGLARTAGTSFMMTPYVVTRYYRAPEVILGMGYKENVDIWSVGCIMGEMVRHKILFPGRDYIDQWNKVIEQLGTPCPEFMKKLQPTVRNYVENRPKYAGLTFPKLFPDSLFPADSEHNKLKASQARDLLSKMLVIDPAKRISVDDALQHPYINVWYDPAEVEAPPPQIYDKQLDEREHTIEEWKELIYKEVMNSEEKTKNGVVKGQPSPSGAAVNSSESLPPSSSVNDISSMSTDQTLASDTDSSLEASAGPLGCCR
Procedure, shortened: (§2)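 MM.1S cells treated with 1 μM compound, collected, PBS-washed, frozen; KiNativ lysate profiling with ATP/ADP-biotin probe labelling conserved catalytic lysine.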

[19] = Half life in mouse liver microsomes at 1 uM by LC-MS/MS analysis; type: ADME, Microsome
[20] = target: T3, Mitogen-activated protein kinase 14; experiment: Inhibition of GST-tagged human recombinant p38alpha expressed in Escherichia coli by Z'-LYTE assay
[21] = target: T4, 1-phosphatidylinositol 3-phosphate 5-kinase; experiment: Inhibition of wild type partial length human PIKFYVE (F1512 to C2098 residues) expressed in mammalian expression system at 1 uM by KinomeScan analysis
Procedure, shortened: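 KINOMEscan (ScanMAX) binding panel of >400 kinases, compound tested at 1 μM; reported as percent inhibition/score.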

[22] = target: T2, Mitogen-activated protein kinase 9; experiment: Inhibition of JNK2 in human MM1.S cells at 1 uM by KiNativ Profiling analysis; type: cell-based; procedure, shortened: as §2
[23] = target: T4, 1-phosphatidylinositol 3-phosphate 5-kinase; experiment: Inhibition of PIKFYVE in human MDA-MB-231 cells assessed as vacuole formation upto 4 uM measured after 3 days by bright field microscopy; type: cell-based; conditions: time 3.0 day
Procedure, shortened: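 MDA-MB-231 cells (DMEM, 10% FBS) seeded, next day treated with inhibitor or DMSO; after 3 days imaged by bright-field microscopy at 20× for vacuoles.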

[24] = target: T1, Mitogen-activated protein kinase 8; experiment: Inhibition of JNK1 in human MM1.S cells at 1 uM by KiNativ Profiling analysis; type: cell-based; procedure, shortened: as §2
[25] = Antiproliferative activity against JNK knock-out human HAP1 cells transfected with sgJNK#1 assessed as inhibition of cell growth incubated for 3 days by CellTiter-Glo luminescent assay; type: functional, cell-based; conditions: HAP1, 72 h
[26] = target: Mitogen-activated protein kinase 10 (Homo sapiens) (UniProt P53779); experiment: Inhibition of GST-tagged human recombinant JNK3 expressed in insect cells incubated for 1 hr in presence of ATP by Z'-lyte assay relative to control; conditions: Insect cell
MM1.S [27] = experiment: Antiproliferative activity against human MM1.S cells overexpressing wild type JNK2 assessed as inhibition of cell growth rate measured after 72 hrs by CellTiter-Glo luminescent assay; type: functional, cell-based
[28] = target: T1, Mitogen-activated protein kinase 8; experiment: Inhibition of His-tagged human recombinant JNK1 expressed in insect cells incubated for 1 hr in presence of ATP by Z'-Lyte assay relative to control; conditions: Insect cell
[29] = Half life in human liver microsomes at 1 uM by LC-MS/MS analysis; type: ADME, Microsome

C[C@H]1CN(C(=O)c2ccc(NC(=O)/C=C/CN(C)C)cc2)C[C@H]1Nc1nccc(-c2c(-c3ccccc3)nn3ccccc23)n1
t1/2 [1]: 46 min | Activity [2]: Active | GR50 (MM1.S [3]): 200 nM | IC50 [4]: 976 nM | Activity (MM1.S [5]): Active | Imax [6]: 98% | inhibition [7]: Active | Activity (MM1.S [8]): Active | Activity (MM1.S [9]): Active | IC50 [10]: 120 nM | Activity [11]: Active | inhibition [12]: inactive | Activity (MM1.S [13]): Active | IC50 [14]: 846 nM | IC50 [15]: 529 nM | IC50 [16]: 96 nM | Activity (MM1.S [17]): Active | inhibition [18]: Active | t1/2 [19]: 11 min | IC50 [20]: 15 nM | inhibition [21]: 44% | inhibition [22]: Active | inhibition [23]: inactive | inhibition [24]: Active | IC50 [25]: 1110 nM | Imax [26]: 68% | Activity (MM1.S [27]): Active | Imax [28]: 85% | t1/2 [29]: 16 min
